Data published in the EternaBench riboswitch data.

Legend:
MS2 coat protein [1] = assay: apparent Kd, MS2 coat protein; higher = weaker binding; RNA-MaP array; theophylline 2 mM where present
Procedure, shortened: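 The apparent Kd comes from binding curves fitted cluster by cluster, filtered, and summarised as a median. Those curves followed SNAP-549-labelled MS2 coat protein from 0.7 or 1.5 nM, doubling to 3 µM, on Illumina sequencing-chip clusters where stalled E. coli RNA polymerase had transcribed the designs, without and then with constant ligand. The buffer was 100 mM Tris-HCl pH 7.5, 80 mM KCl, 4 mM MgCl2, BSA, DTT, yeast tRNA and Tween-20, and green signal was normalised to red-channel RNA signal and control-cluster median Fmax.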

MS2 coat protein [2] = assay: apparent Kd, MS2 coat protein; higher = weaker binding; RNA-MaP array
Procedure, shortened: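 Designed RNAs were produced on an Illumina sequencing chip by transcription of sequenced DNA templates. Binding to fluorescently labeled MS2 coat protein (1.5 nM to 3 μM) was measured at room temperature with or without input ligand. The apparent Kd is the median of per-cluster binding-curve fits. Designs were excluded when measured on fewer than 10 clusters.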

[3] = designed as: ON switch for theophylline, no ligand
[4] = ligand present: theophylline, designed as: ON switch for theophylline
[5] = designed as: OFF switch for theophylline, no ligand
[6] = ligand present: theophylline, designed as: OFF switch for theophylline
[7] = designed as: OFF switch for flavin mononucleotide, no ligand
[8] = ligand present: flavin mononucleotide, designed as: OFF switch for flavin mononucleotide
[9] = designed as: ON switch for flavin mononucleotide, no ligand
[10] = ligand present: flavin mononucleotide, designed as: ON switch for flavin mononucleotide

Sequence	apparent Kd (MS2 coat protein [1]; [3]) [µM]	apparent Kd (MS2 coat protein [1]; [4]) [µM]	apparent Kd (MS2 coat protein [1]; [5]) [µM]	apparent Kd (MS2 coat protein [1]; [6]) [µM]	also measured
GAUAGUUGAAGGGAUACCAGCCUGGACAUGAGGAUCACCCAUGUAGCGUGUUUGAAACUGGGCCCUUGGCAGCCCAUAUUGUGUA	0.0159	0.0146			
AAGGUGAUCCUCGAUACCAGCUCAACAUGAGGAUCACCCAUGUAAGCCUGGAAACAGGCGAGCCCUUGGCAGCGAGUUACAUCAA	0.0621	0.0178			
AAACAUUGCUGCGAUACCAGACAUGAGGAUCACCCAUGUACCAAGGUAAGAAAAUAACAUGUCCCUUGGCAGCGCAGCAAUGAAA			0.0164	0.418	
AAACAUUGCUCAGAUACCAGACAUGAGGAUCACCCAUGUACCAAGGUAAAGAAAUAACGUGUCCCUUGGCAGCUGAGCAAUGAAA			0.0102	0.109	
UGACAUUGCUGCGAUACCAGACAUGAGGAUCACCCAUGUACCAAGGUAACCGAAAGGCAUGUCCCUUGGCAGCGCAGCAAUGUCU			0.0115	0.197	
ACAUGAAGAACAGCGGUGGGCGCGCUCGAUACCAGUAUUUUAAACUACCCUUGGCAGCGACAUGAGGAUCACCCAUGUGAGAUGA			0.0182	0.0357	
GGGAAUGAACGUGAUACCAGAGAUCCGGUCUCCGUCACUCUACAUGAGGAUCACCCAUGUCUCCCUUGGCAGCACCGUCAUCGGG			0.0344	0.061	
GACCUUGCGGGCGCCCGCAAGGUCGCGGAUACCAGCGAGGUCCAUCGCCCUUGGCAGCCGAACAUGAGGAUCACCCAUGUCGGUU	0.0109	0.0118			
UGUUUGGUGCGCGAGUGUUGGAUAAUUGAUACCAGUGUAGAAGAGCGCCCUUGGCAGCGAAUCCUAACAUGAGGAUCACCCAUGU	0.04	0.0573			
UAUUUUGUGAUGGAUACCAGCAGAGAAAACGUUUAUCCUAACAUGAGGAUCACCCAUGUAUGCCCUUGGCAGCUGUUGUGGGAUA			0.0308	0.0361	
AUAAAUAAAACCGAUACCAGCCUUAUACAUGAGGAUCACCCAUGUUAUGCUUCCUUUUUUGGCCCUUGGCAGCGGAAAUGGGUAA	0.0833	0.0408			
AACUGGGUUCGUGAUACCAGCUCACACAUGAGGAUCACCCAUGUAGUGGGUAAAAUGUGGAGCCCUUGGCAGCACUGUGACCACG			0.0132	0.0607	
UCGUGUGUUUCGGAUACCAGUGAAAUCGAUACAUGAGGAUCACCCAUGUGAGAGGAUGUACACCCUUGGCAGCUGGCUGUAGCGG	0.0479	0.0397			
GCACGACAUGAGGAUCACCCAUGUGCAGAUACCAGUAGGAUAUCCUACCCUUGGCAGCUGAGUGGAUCCGGAGGACCAUGGGUAA	0.038	0.0826			
ACGAACUGUAGUGAUACCAGACGUACAUGAGGAUCACCCAUGUUGUAAACAUGGUUAAUAGUCCCUUGGCAGCACAGUUAGUUCG			0.347	0.531	
AAGGUGAUCCCAGAUACCAGCCUAACAUGAGGAUCACCCAUGUUUGGGACGAAAGUCCCAGGCCCUUGGCAGCUGGGUUGCCAAG	0.225	0.0303			
ACACAUGAGGAUCACCCAUGUCCAAUAGAUACCAGUGAUACAGUGCACCCUUGGCAGCUGUUACUGAGUAAUGGUUCCCUCGGAA	0.0366	0.046			
UAACAUGAGGAUCACCCAUGUAUAGUCGAUACCAGCUCUGUCUAGAGCCCUUGGCAGCGACACUGGUAUCCAUGGGUGUGGAUAC	0.108	0.0561			
AGCUCAUAGAGUGAUACCAGACUACAUGAGGAUCACCCAUGUUUCUUUUGGUUAUCAUGUGUCCCUUGGCAGCACAAGAAGAGCA			0.0134	0.114	
AGAUCUUUCGAAAGAAGGAUCUUGUCUGAUACCAGAGACGAAAGUCUCCCUUGGCAGCAGUGCCAACAUGAGGAUCACCCAUGUA	0.0201	0.0214			
UGUAACAUGAGGAUCACCCAUGUAAGUGAUACCAGAUAAGUAGUAGUCCCUUGGCAGCAUAUUGGGCGAGUGUAUAGUCUAUACG	0.0504	0.0611			
AAGCUGCCAAGAAGGUGAUCCAAAUGUGAUACCAGCUAGGAAACUAGCCCUUGGCAGCACAUGAGGAUCACCCAUGUAAUAAUAA			0.0608	0.182	
AGAAUACAUGUUUUAAUACGGAAAACUGAUACCAGUGUAUCUAUUCACCCUUGGCAGCAGAGACAUGAGGAUCACCCAUGUAUUA	0.0413	0.0286			
CAAAACCUUACAGAUACCAGCACAUGAGGAUCACCCAUGUAUUGGACACUUCGCUCAUCGUGCCCUUGGCAGCUGUGGGACGAGG			0.0787	0.175	
AUUUACAUGGUCAUAUAUAUAUCGUCAGAUACCAGACUAGAUAUUGUCCCUUGGCAGCUGUUACAUGAGGAUCACCCAUGUUAUA			0.23	0.131	
GGUGGGACUUGUGAUACCAGCCUAAUUCGAAUCGAAUUGCACAUGAGGAUCACCCAUGUCGGCCCUUGGCAGCAUGAGUAUUUAU	0.287	0.0204			

Sequence	apparent Kd (MS2 coat protein [1]; [3]) [µM]	apparent Kd (MS2 coat protein [1]; [4]) [µM]	apparent Kd (MS2 coat protein [1]; [5]) [µM]	apparent Kd (MS2 coat protein [1]; [6]) [µM]	also measured
UUAGAUAUGACAGAUACCAGCGUGUUGUAGAACAUGAGGAUCACCCAUGUAGUGAUCGUGCGCCCUUGGCAGCUGGUAUGUUUGG	0.28	0.881			
ACAUGAGGAUCACCCAUGUUCCUCGCCGAUACCAGUGAAGAAUUACGCCCUUGGCAGCGGAAAGAGUGUUUUGGAGAUGAGGUAC			0.0726	0.108	
AGUCUAUGAAGAGAUACCAGUGAGAGACAUAGACAUGAGGAUCACCCAUGUGACAUGAAGCACCCUUGGCAGCUCAACGAGCUCA	0.0428	0.0161			
AUAACAUGAGGAUCACCCAUGUAAGCAGAUACCAGCUAGGAAACUAGCCCUUGGCAGCUGCAUUCCUCAUGUAGGUAUCUGCUAA			0.0158	0.0625	
GUCCUAGCGAUCGCUCGCUAGGACGCGGAUACCAGCGAGGUCCAUCGCCCUUGGCAGCCGAACAUGAGGAUCACCCAUGUCGGUA	0.00959	0.0149			
AAAGGCGGGCAGGAUACCAGCGCUAACAUGAGGAUCACCCAUGUACAAAUAAUAACAUGGUGCCCUUGGCAGCCUGGGCGUCUGC	0.056	0.285			
ACACAUGAGGAUCACCCAUGUUGCAUAGAUACCAGAUAACGUGAGAUCCCUUGGCAGCUAACUGCAUGAACUUGACAUGCAUCAU	0.0424	0.136			
GGGAAAGAAUGUGAUACCAGAGAACCGGUCUCCAUCAAUAUACAUGAGGAUCACCCAUGUCUCCCUUGGCAGCACCAUCAUCAAA			0.0231	0.0758	
GAUGAACUAUAUGAUACCAGACAACAUGAGGAUCACCCAUGUGAAAGUCGUCCUCUGCCUGUCCCUUGGCAGCGUAUAGUUUAUC			0.0504	0.168	
AGCGACAUGCAUGAUACCAGCUACAUGAGGAUCACCCAUGUACGUCAGUAAUGACUGUGUAGCCCUUGGCAGCAUAAAGCAUGUC			0.0288	0.0567	
UCUUGAGUUUCGGAUACCAGUGUUGUCGAUACAUGAGGAUCACCCAUGUUAGAGGAUGUACACCCUUGGCAGCCGGCUGUGGCGG	0.0207	0.013			
GCUGUAAGUGCAGAUACCAGCAUGUUAUAUUUCUAAUGACAUGAGGAUCACCCAUGUAAAUGCCCUUGGCAGCUGCACUUACAGC	0.0189	0.0188			
AUAAGUAAUGUUACGUGUUUAAUUGCAGAUACCAGACUAUACGUUGUCCCUUGGCAGCUGAAUUACAUGAGGAUCACCCAUGUUG			0.0259	0.025	
ACAUGAGGAUCACCCAUGUCACGGCACGAUACCAGCUGAUGCGGUGGCCCUUGGCAGCGUGACGUUUGGUCCCGCGGAUGACGGG	0.0408	0.0168			
UCCACACGUCAGAAGGAUGUAUCUACAAUUUUCAUAGGAUAUGACCAUGGAGAUGAUUCCACAUGAGGAUCACCCAUGUCUGCU					apparent Kd (MS2 coat protein [2]; [7]): 0.288 µM; apparent Kd (MS2 coat protein [2]; [8]): 0.239 µM
AAUCUGAUUGCGGCCGCCACUAAUUUUCCAUGAGUAUUGCAAUUACAUGAGGAUCACCCAUGUCAUAGGACCGGGCAUGACAUCU					apparent Kd (MS2 coat protein [2]; designed as: ON switch for tryptophan, no ligand): 0.303 µM; apparent Kd (MS2 coat protein [2]; ligand present: tryptophan, designed as: ON switch for tryptophan): 0.24 µM
GUGAAACAUGAGGAUCACCCAUGUCAGGAUAUACUAAUGUCCGCUCGAUUGGACCUGUGUAGAAGGGACUGUGA					apparent Kd (MS2 coat protein [2]; [7]): 0.0127 µM; apparent Kd (MS2 coat protein [2]; [8]): 0.0176 µM
AGCCCUCAAUCAGGAUAUGUGUGCAUCUAUUGACUUCUAACUAGACAUGAGGAUCACCCAUGUGAACAGAAGGGAUUGUAAUCA					apparent Kd (MS2 coat protein [2]; [7]): 0.0199 µM; apparent Kd (MS2 coat protein [2]; [8]): 0.0196 µM
CUAACUCGUGUUAGGAUAUGGUAAGGGCUAGCCACCCAGAAGGAACAUGAGGAUCACCCAUGUCGACAGUCCCG					apparent Kd (MS2 coat protein [2]; [7]): 0.0178 µM; apparent Kd (MS2 coat protein [2]; [8]): 0.0491 µM
AUCUAACAUGAGGAUCACCCAUGUCAGGAUAUUGCAGCCGUAGUAGGUCUAGUUUGUGCAAGAAGGGACAUCUC					apparent Kd (MS2 coat protein [2]; [7]): 0.00955 µM; apparent Kd (MS2 coat protein [2]; [8]): 0.0225 µM
CCCAAAGACACAUGAGGAUCACCCAUGUUCCGCAAACAAUUGGAGGAUAUGAAGGAACGCAGCAAACAGAAGGCCAUAAAUAGC					apparent Kd (MS2 coat protein [2]; [9]): 0.0168 µM; apparent Kd (MS2 coat protein [2]; [10]): 0.00967 µM
AGUUAGCCUGAUGAGGAUAUACACGCCCGGACAUGAGGAUCACCCAUGUUAACAAGUUAGCUAUUGUAGAAGGCAUCGAGGUGAUG					apparent Kd (MS2 coat protein [2]; [9]): 0.0448 µM; apparent Kd (MS2 coat protein [2]; [10]): 0.0335 µM
CUCGCUAAAGUAGGAUAUACACAGACAUGAGGAUCACCCAUGUAACGAUGAACCCUUAUUAGAUGGUAGAAGGACUCAAGGCCG					apparent Kd (MS2 coat protein [2]; [7]): 0.0131 µM
AAGCGUAGCUAGGAUAUGUAAUGACGGCUUUGAACAGAAGGAGCUACAUGAGGAUCACCCAUGUGUCCGACACA					apparent Kd (MS2 coat protein [2]; [7]): 0.0159 µM; apparent Kd (MS2 coat protein [2]; [8]): 0.125 µM
UCGUAGAUAGUAGGAUAUAAGGCCCUAGAGCAUUUAGAAGGACUUUUGAGACUAACAUGAGGAUCACCCAUGUUUCGCACAUGG					apparent Kd (MS2 coat protein [2]; [9]): 0.297 µM; apparent Kd (MS2 coat protein [2]; [10]): 0.171 µM
